From ChEMBL document CHEMBL5058577, “EUbOPEN Chemogenomics Library 2 (Multiplex)” (2022)

Test system: U2OS
Experiment: Multiplex assay against U2OS
Assay type: toxicity, cell-based
Details: human
In short: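 On a CQ1 microscope at 37°C and 5% CO2, live cells were imaged after compound addition. They had been stained at seeding with Hoechst33342, BioTracker Green Microtubule Cytoskeleton Dye, MitoTracker Red and Annexin V Alexa Fluor 680. CellPathfinder machine-learning gating assigned cells to Hoechst high-intensity objects or normal cells, normal cells to healthy, pyknosed or fragmented nuclei, and pyknosed cells to mitotic or apoptotic. Tubulin, mitochondrial-mass and membrane-permeability phenotypes are per cents of healthy-nucleus cells.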

[1] = 12 h, 1 µM, compound concentration 1 uM, replicate 1
[2] = 12 h, 1 µM, compound concentration 1 uM, replicate 2
[3] = 12 h, 10 µM, compound concentration 10 uM, replicate 1
[4] = 12 h, 10 µM, compound concentration 10 uM, replicate 2
[5] = 24 h, 1 µM, compound concentration 1 uM, replicate 1
[6] = 24 h, 1 µM, compound concentration 1 uM, replicate 2
[7] = 24 h, 10 µM, compound concentration 10 uM, replicate 1
[8] = 24 h, 10 µM, compound concentration 10 uM, replicate 2
[9] = 48 h, 1 µM, compound concentration 1 uM, replicate 1
[10] = 48 h, 1 µM, compound concentration 1 uM, replicate 2
[11] = 48 h, 10 µM, compound concentration 10 uM, replicate 1
[12] = 48 h, 10 µM, compound concentration 10 uM, replicate 2

SMILES: CC[C@H]1OC(=O)[C@H](C)[C@@H](O[C@H]2C[C@@](C)(OC)[C@@H](O)[C@H](C)O2)[C@H](C)[C@@H](O[C@@H]2O[C@H](C)C[C@H](N(C)C)[C@H]2O)[C@@]2(C)CC(C)=C(O2)[C@H](C)[C@@H](O)[C@]1(C)O
- Population Apoptotic (%) [1]: 50%
- Population Fragmented Nuclei (%) [1]: 19%
- Population Healthy Nuclei (%) [1]: 63%
- Population Hoechst High Intensity Objects (%) [1]: 3%
- Population Membrane Permeable-Phenotype (%) [1]: 33%
- Population Mitochondria Different-Phenotype (%) [1]: 23%
- Population Mitotic Cells (%) [1]: 50%
- Population Normal (%) [1]: 96%
- Population Pyknosed Nuclei (%) [1]: 17%
- Population Tubulin-Different-Phenotype (%) [1]: 25%
- Total Cell Count [1]: 226
- Population Apoptotic (%) [2]: 84%
- Population Fragmented Nuclei (%) [2]: 23%
- Population Healthy Nuclei (%) [2]: 62%
- Population Hoechst High Intensity Objects (%) [2]: 1%
- Population Membrane Permeable-Phenotype (%) [2]: 21%
- Population Mitochondria Different-Phenotype (%) [2]: 14%
- Population Mitotic Cells (%) [2]: 15%
- Population Normal (%) [2]: 98%
- Population Pyknosed Nuclei (%) [2]: 14%
- Population Tubulin-Different-Phenotype (%) [2]: 14%
- Total Cell Count [2]: 91
- Population Apoptotic (%) [3]: 65%
- Population Fragmented Nuclei (%) [3]: 34%
- Population Healthy Nuclei (%) [3]: 40%
- Population Hoechst High Intensity Objects (%) [3]: 7%
- Population Membrane Permeable-Phenotype (%) [3]: 82%
- Population Mitochondria Different-Phenotype (%) [3]: 63%
- Population Mitotic Cells (%) [3]: 34%
- Population Normal (%) [3]: 92%
- Population Pyknosed Nuclei (%) [3]: 25%
- Population Tubulin-Different-Phenotype (%) [3]: 89%
- Total Cell Count [3]: 223
- Population Apoptotic (%) [4]: 73%
- Population Fragmented Nuclei (%) [4]: 21%
- Population Healthy Nuclei (%) [4]: 47%
- Population Hoechst High Intensity Objects (%) [4]: 4%
- Population Membrane Permeable-Phenotype (%) [4]: 72%
- Population Mitochondria Different-Phenotype (%) [4]: 81%
- Population Mitotic Cells (%) [4]: 26%
- Population Normal (%) [4]: 95%
- Population Pyknosed Nuclei (%) [4]: 31%
- Population Tubulin-Different-Phenotype (%) [4]: 96%
- Total Cell Count [4]: 128
- Population Apoptotic (%) [5]: 65%
- Population Fragmented Nuclei (%) [5]: 20%
- Population Healthy Nuclei (%) [5]: 63%
- Population Hoechst High Intensity Objects (%) [5]: 4%
- Population Membrane Permeable-Phenotype (%) [5]: 20%
- Population Mitochondria Different-Phenotype (%) [5]: 15%
- Population Mitotic Cells (%) [5]: 35%
- Population Normal (%) [5]: 95%
- Population Pyknosed Nuclei (%) [5]: 16%
- Population Tubulin-Different-Phenotype (%) [5]: 17%
- Total Cell Count [5]: 256
- Population Apoptotic (%) [6]: 72%
- Population Fragmented Nuclei (%) [6]: 19%
- Population Healthy Nuclei (%) [6]: 64%
- Population Hoechst High Intensity Objects (%) [6]: 5%
- Population Membrane Permeable-Phenotype (%) [6]: 14%
- Population Mitochondria Different-Phenotype (%) [6]: 14%
- Population Mitotic Cells (%) [6]: 27%
- Population Normal (%) [6]: 94%
- Population Tubulin-Different-Phenotype (%) [6]: 10%
- Total Cell Count [6]: 115
- Population Apoptotic (%) [7]: 67%
- Population Fragmented Nuclei (%) [7]: 33%
- Population Healthy Nuclei (%) [7]: 36%
- Population Hoechst High Intensity Objects (%) [7]: 5%
- Population Membrane Permeable-Phenotype (%) [7]: 56%
- Population Mitochondria Different-Phenotype (%) [7]: 65%
- Population Mitotic Cells (%) [7]: 32%
- Population Normal (%) [7]: 94%
- Population Pyknosed Nuclei (%) [7]: 29%
- Population Tubulin-Different-Phenotype (%) [7]: 76%
- Total Cell Count [7]: 210
- Population Apoptotic (%) [8]: 82%
- Population Fragmented Nuclei (%) [8]: 24%
- Population Healthy Nuclei (%) [8]: 45%
- Population Hoechst High Intensity Objects (%) [8]: 4%
- Population Membrane Permeable-Phenotype (%) [8]: 75%
- Population Mitochondria Different-Phenotype (%) [8]: 86%
- Population Mitotic Cells (%) [8]: 17%
- Population Normal (%) [8]: 95%
- Population Pyknosed Nuclei (%) [8]: 30%
- Population Tubulin-Different-Phenotype (%) [8]: 88%
- Total Cell Count [8]: 121
- Population Apoptotic (%) [9]: 67%
- Population Fragmented Nuclei (%) [9]: 19%
- Population Healthy Nuclei (%) [9]: 54%
- Population Hoechst High Intensity Objects (%) [9]: 9%
- Population Membrane Permeable-Phenotype (%) [9]: 13%
- Population Mitochondria Different-Phenotype (%) [9]: 8%
- Population Mitotic Cells (%) [9]: 32%
- Population Normal (%) [9]: 91%
- Population Pyknosed Nuclei (%) [9]: 26%
- Population Tubulin-Different-Phenotype (%) [9]: 11%
- Total Cell Count [9]: 300
- Population Apoptotic (%) [10]: 78%
- Population Fragmented Nuclei (%) [10]: 32%
- Population Healthy Nuclei (%) [10]: 58%
- Population Hoechst High Intensity Objects (%) [10]: 2%
- Population Membrane Permeable-Phenotype (%) [10]: 12%
- Population Mitochondria Different-Phenotype (%) [10]: 12%
- Population Mitotic Cells (%) [10]: 21%
- Population Normal (%) [10]: 97%
- Population Pyknosed Nuclei (%) [10]: 9%
- Population Tubulin-Different-Phenotype (%) [10]: 7%
- Total Cell Count [10]: 147
- Population Apoptotic (%) [11]: 85%
- Population Fragmented Nuclei (%) [11]: 37%
- Population Healthy Nuclei (%) [11]: 31%
- Population Hoechst High Intensity Objects (%) [11]: 7%
- Population Membrane Permeable-Phenotype (%) [11]: 58%
- Population Mitochondria Different-Phenotype (%) [11]: 55%
- Population Mitotic Cells (%) [11]: 14%
- Population Normal (%) [11]: 92%
- Population Pyknosed Nuclei (%) [11]: 31%
- Population Tubulin-Different-Phenotype (%) [11]: 63%
- Total Cell Count [11]: 236
- Population Apoptotic (%) [12]: 83%
- Population Fragmented Nuclei (%) [12]: 20%
- Population Healthy Nuclei (%) [12]: 42%
- Population Hoechst High Intensity Objects (%) [12]: 9%
- Population Membrane Permeable-Phenotype (%) [12]: 62%
- Population Mitochondria Different-Phenotype (%) [12]: 81%
- Population Mitotic Cells (%) [12]: 16%
- Population Normal (%) [12]: 90%
- Population Pyknosed Nuclei (%) [12]: 36%
- Population Tubulin-Different-Phenotype (%) [12]: 88%
- Total Cell Count [12]: 112
